Experimental data taken from ChEMBL document CHEMBL4765248, “Design, synthesis, biological evaluation and molecular docking study of novel thieno[3,2-d]pyrimidine derivatives as potent FAK inhibitors” (Eur J Med Chem, 2020).

Columns and labels:
MDA-MB-231 [1] = assay: Antiproliferative activity against human MDA-MB-231 cells assessed as cell viability at 0.5 uM measured after 24 hrs by MTT assay (reference value: 100%); assay type: functional; conditions: read-out: Activity
A549 [2] = assay: Antiproliferative activity against human A549 cells assessed as cell viability at 2.5 uM measured after 24 hrs by MTT assay (reference value: 100%); assay type: functional; conditions: read-out: Activity
A549 [3] = assay: Antiproliferative activity against human A549 cells assessed as cell viability at 2.5 uM measured after 48 hrs by MTT assay (reference value: 100%); assay type: functional; conditions: read-out: Activity
MDA-MB-231 [4] = assay: Antiproliferative activity against human MDA-MB-231 cells assessed as cell viability at 2.5 uM measured after 48 hrs by MTT assay (reference value: 100%); assay type: functional; conditions: read-out: Activity
Homo sapiens = organism: Homo sapiens; assay: Inhibition of His-tagged human PKA catalytic domain expressed in Escherichia coli expression system at 1 uM by Selectscreen kinase assay
How it was run: (§1)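 Single-point screen at 1 μM final against a panel of 25 kinases using a commercial profiling service; mean of three independent experiments each run in triplicate.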

[5] = biological target: Proto-oncogene tyrosine-protein kinase receptor Ret (Homo sapiens) (UniProt P07949); assay: Inhibition of GST-tagged human RET cytoplasmic domain expressed in baculovirus expression system at 1 uM by Selectscreen kinase assay; how it was run: as §1
[6] = biological target: Calcium/calmodulin-dependent protein kinase kinase 2 (Homo sapiens) (UniProt Q96RR4); assay: Inhibition of GST-tagged full length human CAMKK2 expressed in baculovirus expression system at 1 uM by Selectscreen kinase assay
Sequence of Calcium/calmodulin-dependent protein kinase kinase 2 (Homo sapiens) (Q96RR4 2-588 limits assumed): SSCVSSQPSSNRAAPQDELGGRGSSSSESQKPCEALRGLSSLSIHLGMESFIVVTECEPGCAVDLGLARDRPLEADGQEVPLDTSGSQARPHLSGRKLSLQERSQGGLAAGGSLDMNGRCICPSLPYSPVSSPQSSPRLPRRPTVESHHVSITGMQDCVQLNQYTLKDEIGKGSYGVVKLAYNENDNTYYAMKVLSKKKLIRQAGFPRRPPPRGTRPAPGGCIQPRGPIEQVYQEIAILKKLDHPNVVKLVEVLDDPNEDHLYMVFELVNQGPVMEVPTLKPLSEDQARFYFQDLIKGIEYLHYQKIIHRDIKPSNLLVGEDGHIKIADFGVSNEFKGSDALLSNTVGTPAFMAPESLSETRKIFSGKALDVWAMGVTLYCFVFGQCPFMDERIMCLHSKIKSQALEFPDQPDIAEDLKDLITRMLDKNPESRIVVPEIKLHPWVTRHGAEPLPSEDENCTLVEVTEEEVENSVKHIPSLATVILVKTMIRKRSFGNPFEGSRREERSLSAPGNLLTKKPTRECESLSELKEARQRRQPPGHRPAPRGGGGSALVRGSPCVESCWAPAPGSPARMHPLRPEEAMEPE
How it was run: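 Commercial SelectScreen profiling panel of 25 kinases, test compound at 1 μM. Values are the mean of three independent experiments, each run in triplicate.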

MDA-MB-231 [7] = assay: Induction of apoptosis in human MDA-MB-231 cells assessed as late apoptotic cells at 0.2 uM incubated for 48 hrs by Annexin V-FITC/PI staining based flow cytometric analysis (reference value: 1.49%); assay type: functional
[8] = biological target: Serine/threonine-protein kinase pim-1 (Homo sapiens) (UniProt P11309); assay: Inhibition of His-tagged full length recombinant human PIM1 expressed in baculovirus expression system at 1 uM by Selectscreen kinase assay; how it was run: as §1
Sequence of Serine/threonine-protein kinase pim-1 (Homo sapiens) (P11309 whole entry, looked up): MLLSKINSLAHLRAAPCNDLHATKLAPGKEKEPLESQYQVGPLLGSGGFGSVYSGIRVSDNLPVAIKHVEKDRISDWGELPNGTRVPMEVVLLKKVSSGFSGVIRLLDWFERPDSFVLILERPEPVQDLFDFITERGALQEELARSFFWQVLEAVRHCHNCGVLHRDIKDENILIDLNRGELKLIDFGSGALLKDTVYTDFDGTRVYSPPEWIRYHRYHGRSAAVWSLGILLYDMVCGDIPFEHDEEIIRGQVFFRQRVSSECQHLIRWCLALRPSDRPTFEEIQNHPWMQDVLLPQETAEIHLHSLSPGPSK

MDA-MB-231 [9] = assay: Induction of apoptosis in human MDA-MB-231 cells incubated for 48 hrs by Annexin V-FITC/PI staining based flow cytometric analysis; assay type: functional, cell-based; conditions: dose 0.1-0.4 µM
[10] = biological target: Serine/threonine-protein kinase B-raf (Homo sapiens) (UniProt P15056); assay: Inhibition of GST-tagged human full length BRAF expressed in baculovirus expression system at 1 uM by Selectscreen kinase assay; how it was run: as §1
Sequence of Serine/threonine-protein kinase B-raf (Homo sapiens) (P15056 whole entry): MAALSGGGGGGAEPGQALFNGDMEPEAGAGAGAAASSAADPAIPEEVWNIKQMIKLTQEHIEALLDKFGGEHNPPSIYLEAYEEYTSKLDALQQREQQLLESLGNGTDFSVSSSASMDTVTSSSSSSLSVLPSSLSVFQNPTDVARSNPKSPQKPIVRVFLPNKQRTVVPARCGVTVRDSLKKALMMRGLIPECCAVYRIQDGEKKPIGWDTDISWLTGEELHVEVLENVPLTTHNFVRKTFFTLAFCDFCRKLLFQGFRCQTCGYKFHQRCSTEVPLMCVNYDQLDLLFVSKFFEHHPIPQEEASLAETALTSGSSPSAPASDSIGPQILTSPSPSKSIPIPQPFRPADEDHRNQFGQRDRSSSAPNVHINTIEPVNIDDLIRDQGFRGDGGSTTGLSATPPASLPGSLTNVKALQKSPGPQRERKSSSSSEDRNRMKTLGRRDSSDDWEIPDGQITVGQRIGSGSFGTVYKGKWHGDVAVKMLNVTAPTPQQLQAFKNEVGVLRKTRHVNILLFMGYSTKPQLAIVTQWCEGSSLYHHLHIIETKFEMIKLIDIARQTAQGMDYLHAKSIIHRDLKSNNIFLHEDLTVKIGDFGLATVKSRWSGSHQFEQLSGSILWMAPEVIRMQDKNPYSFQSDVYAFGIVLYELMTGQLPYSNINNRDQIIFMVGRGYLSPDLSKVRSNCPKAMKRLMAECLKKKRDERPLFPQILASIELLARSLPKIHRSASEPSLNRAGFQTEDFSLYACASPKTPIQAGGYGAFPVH

HK-2 = assay: Cytotoxicity against human HK2 cells assessed as inhibition of cell proliferation measured after 72 hrs by MTT assay; assay type: cell-based; conditions: HK-2, 72 h
How it was run: (§2)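 Cells were seeded at 4000–5000/well and held 24 h at 37 °C in 5% CO2. Compounds were added at the indicated final concentrations and incubated 72 h. MTT was added (5 mg/mL in PBS, stated as final) for 4 h at 37 °C. Formazan was dissolved in DMSO and absorbance read at 490 nm. The 50% growth-inhibitory concentration is the mean of three independent experiments ± SE.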

MDA-MB-231 [11] = assay: Induction of cell cycle arrest in human MDA-MB-231 cells assessed as accumulation of cells at G2/M phase at 0.1 uM measured after 48 hrs by PI staining based flow cytometry method (reference value: 17.40%); assay type: functional
Focal adhesion kinase 1 = Focal adhesion kinase 1 (Homo sapiens, UniProt Q05397); assay: Inhibition of N-terminal GST-fused human truncated FAK (376 to 1052 residues) expressed in baculovirus expression system using tyrosine kinase peptide as substrate measured after 50 mins in presence of ATP by homogenous time resolved flourescence assay
Sequence of Focal adhesion kinase 1 (Q05397 whole entry, the tested form may be a part): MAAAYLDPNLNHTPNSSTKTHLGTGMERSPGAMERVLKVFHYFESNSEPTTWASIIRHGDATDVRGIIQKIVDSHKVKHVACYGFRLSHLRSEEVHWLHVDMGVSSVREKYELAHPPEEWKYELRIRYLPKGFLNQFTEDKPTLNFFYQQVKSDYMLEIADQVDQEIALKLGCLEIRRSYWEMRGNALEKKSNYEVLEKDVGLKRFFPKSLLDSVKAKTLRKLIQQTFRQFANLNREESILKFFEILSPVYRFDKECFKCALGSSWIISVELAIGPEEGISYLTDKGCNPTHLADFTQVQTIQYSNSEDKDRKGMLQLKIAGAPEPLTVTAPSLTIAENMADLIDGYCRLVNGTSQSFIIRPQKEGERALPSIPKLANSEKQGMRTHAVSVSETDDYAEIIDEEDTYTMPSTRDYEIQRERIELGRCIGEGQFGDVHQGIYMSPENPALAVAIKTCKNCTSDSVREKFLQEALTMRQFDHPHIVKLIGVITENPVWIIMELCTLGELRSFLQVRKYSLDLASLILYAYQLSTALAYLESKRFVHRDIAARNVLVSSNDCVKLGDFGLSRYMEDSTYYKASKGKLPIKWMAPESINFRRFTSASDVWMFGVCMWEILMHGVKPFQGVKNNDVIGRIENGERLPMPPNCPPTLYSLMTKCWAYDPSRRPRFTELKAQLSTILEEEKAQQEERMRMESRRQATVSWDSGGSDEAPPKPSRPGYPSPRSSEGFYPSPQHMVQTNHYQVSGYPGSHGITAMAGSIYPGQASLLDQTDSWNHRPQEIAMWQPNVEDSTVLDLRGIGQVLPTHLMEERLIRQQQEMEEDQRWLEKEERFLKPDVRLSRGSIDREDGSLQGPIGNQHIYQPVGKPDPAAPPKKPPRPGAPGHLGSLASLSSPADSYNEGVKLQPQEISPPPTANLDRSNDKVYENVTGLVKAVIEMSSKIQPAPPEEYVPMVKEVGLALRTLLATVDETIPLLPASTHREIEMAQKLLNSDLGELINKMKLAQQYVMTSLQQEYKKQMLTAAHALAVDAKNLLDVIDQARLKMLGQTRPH

[12] = biological target: Interleukin-1 receptor-associated kinase 4 (Homo sapiens) (UniProt Q9NWZ3); assay: Inhibition of His-tagged full length human IRAK4 expressed in baculovirus expression system at 1 uM by Selectscreen kinase assay; how it was run: as §1
Sequence of Interleukin-1 receptor-associated kinase 4 (Homo sapiens) (Q9NWZ3 whole entry): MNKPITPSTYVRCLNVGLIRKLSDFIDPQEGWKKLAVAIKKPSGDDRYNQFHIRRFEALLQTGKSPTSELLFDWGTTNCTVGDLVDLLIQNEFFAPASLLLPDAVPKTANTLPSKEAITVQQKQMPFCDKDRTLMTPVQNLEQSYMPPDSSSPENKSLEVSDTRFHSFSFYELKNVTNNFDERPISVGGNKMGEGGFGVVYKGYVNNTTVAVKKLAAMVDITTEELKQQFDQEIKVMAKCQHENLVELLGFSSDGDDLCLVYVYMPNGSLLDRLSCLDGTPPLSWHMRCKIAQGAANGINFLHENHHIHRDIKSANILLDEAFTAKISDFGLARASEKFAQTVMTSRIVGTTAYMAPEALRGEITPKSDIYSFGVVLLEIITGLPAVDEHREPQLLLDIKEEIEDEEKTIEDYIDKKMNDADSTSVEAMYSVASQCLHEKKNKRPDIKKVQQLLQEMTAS

[13] = biological target: Serine/threonine-protein kinase PAK 1 (Homo sapiens) (UniProt Q13153); assay: Inhibition of GST-tagged full length human PAK1 expressed in baculovirus expression system at 1 uM by Selectscreen kinase assay; how it was run: as §1
Sequence of Serine/threonine-protein kinase PAK 1 (Homo sapiens) (Q13153 whole entry): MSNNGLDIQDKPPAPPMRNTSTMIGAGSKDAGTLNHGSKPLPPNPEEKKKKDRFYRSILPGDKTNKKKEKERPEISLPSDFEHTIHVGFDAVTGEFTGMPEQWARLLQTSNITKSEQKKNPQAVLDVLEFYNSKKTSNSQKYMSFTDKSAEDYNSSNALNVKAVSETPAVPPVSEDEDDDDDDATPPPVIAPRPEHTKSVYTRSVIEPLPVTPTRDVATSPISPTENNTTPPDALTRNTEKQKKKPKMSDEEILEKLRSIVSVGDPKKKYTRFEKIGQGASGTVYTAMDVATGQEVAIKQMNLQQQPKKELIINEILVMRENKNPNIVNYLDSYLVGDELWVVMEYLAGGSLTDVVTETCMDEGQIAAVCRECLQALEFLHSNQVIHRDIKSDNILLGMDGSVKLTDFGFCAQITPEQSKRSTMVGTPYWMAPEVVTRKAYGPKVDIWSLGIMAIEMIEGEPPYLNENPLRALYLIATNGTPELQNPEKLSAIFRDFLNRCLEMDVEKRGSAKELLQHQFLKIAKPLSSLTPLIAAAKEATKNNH

MDA-MB-231 [14] = assay: Antiproliferative activity against human MDA-MB-231 cells assessed as inhibition of cell growth measured after 72 hrs by MTT assay; assay type: functional, cell-based; conditions: MDA-MB-231, 72 h; how it was run: as §2
MDA-MB-231 [15] = assay: Induction of cell cycle arrest in human MDA-MB-231 cells assessed as accumulation of cells at S phase at 0.4 uM measured after 48 hrs by PI staining based flow cytometry method (reference value: 39.17%); assay type: functional
A549 [16] = assay: Antiproliferative activity against human A549 cells assessed as reduction in cell viability measured after 24 to 72 hrs by MTT assay; assay type: functional, cell-based; conditions: dose 0.1-2.5 µM, time 24-72 hrs
MDA-MB-231 [17] = assay: Antiproliferative activity against human MDA-MB-231 cells assessed as cell viability at 0.5 uM measured after 72 hrs by MTT assay (reference value: 100%); assay type: functional; conditions: read-out: Activity
MDA-MB-231 [18] = assay: Induction of apoptosis in human MDA-MB-231 cells assessed as late apoptotic cells at 0.4 uM incubated for 48 hrs by Annexin V-FITC/PI staining based flow cytometric analysis (reference value: 1.49%); assay type: functional
MDA-MB-231 [19] = assay: Induction of cell cycle arrest in human MDA-MB-231 cells assessed as accumulation of cells at G0/G1 phase at 0.4 uM measured after 48 hrs by PI staining based flow cytometry method (reference value: 43.43%); assay type: functional
[20] = biological target: MAP kinase-interacting serine/threonine-protein kinase 1 (Homo sapiens) (UniProt Q9BUB5); assay: Inhibition of GST-tagged full length human MKNK1 expressed in insect expression system at 1 uM by Selectscreen kinase assay; how it was run: as §1
Sequence of MAP kinase-interacting serine/threonine-protein kinase 1 (Homo sapiens) (Q9BUB5 whole entry, looked up): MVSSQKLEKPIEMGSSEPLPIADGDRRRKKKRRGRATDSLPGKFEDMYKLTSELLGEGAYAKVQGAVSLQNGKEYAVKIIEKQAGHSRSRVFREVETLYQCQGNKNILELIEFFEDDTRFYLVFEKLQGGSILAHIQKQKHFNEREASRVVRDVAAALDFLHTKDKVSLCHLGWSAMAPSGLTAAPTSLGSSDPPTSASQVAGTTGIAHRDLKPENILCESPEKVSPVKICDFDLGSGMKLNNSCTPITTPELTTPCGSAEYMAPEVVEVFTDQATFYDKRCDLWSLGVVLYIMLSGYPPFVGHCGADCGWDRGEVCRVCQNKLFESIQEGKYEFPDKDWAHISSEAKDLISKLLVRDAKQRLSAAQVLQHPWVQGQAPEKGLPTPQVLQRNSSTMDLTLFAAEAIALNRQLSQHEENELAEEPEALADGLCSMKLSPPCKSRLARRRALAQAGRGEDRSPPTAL

[21] = biological target: Tyrosine-protein kinase BTK (Homo sapiens) (UniProt Q06187); assay: Inhibition of His-tagged full length, recombinant human BTK expressed in baculovirus expression system at 1 uM by Selectscreen kinase assay; how it was run: as §1
Sequence of Tyrosine-protein kinase BTK (Homo sapiens) (Q06187 whole entry): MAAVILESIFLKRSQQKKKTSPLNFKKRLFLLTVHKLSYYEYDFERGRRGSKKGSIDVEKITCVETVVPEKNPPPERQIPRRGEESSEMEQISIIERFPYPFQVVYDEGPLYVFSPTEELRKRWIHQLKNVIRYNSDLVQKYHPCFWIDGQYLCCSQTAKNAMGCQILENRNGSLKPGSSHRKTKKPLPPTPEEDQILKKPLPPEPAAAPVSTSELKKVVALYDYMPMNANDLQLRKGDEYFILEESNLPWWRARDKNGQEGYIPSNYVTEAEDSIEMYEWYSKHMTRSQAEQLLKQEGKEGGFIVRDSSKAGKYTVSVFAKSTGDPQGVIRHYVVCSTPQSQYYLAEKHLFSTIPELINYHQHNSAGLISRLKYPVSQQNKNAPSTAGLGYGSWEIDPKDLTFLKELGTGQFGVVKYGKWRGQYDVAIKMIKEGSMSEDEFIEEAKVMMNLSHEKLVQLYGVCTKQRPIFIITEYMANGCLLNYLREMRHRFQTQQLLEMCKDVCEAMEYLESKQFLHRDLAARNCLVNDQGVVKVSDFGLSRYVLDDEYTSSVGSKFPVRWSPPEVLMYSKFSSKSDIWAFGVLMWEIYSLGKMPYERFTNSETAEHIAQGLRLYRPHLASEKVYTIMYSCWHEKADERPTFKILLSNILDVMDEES

A549 [22] = assay: Antiproliferative activity against human A549 cells assessed as cell viability at 0.5 uM measured after 24 hrs by MTT assay (reference value: 100%); assay type: functional; conditions: read-out: Activity

- inhibition (Homo sapiens): 63%
- inhibition [5]: 97%
- inhibition [6]: 77%
- inhibition [8]: 3%
- inhibition [10]: 51%
- IC50 (Focal adhesion kinase 1): 28.2 nM
- inhibition [12]: 72%
- inhibition [13]: 67%
- IC50 (MDA-MB-231 [14]): 190 nM
- inhibition [20]: 13%
- inhibition [21]: 88%
SMILES: COc1ccccc1-c1csc2cnc(Nc3ccc(C(=O)NC4CCNCC4)c(F)c3)nc12
- viability at 0.5 µM (MDA-MB-231 [1]): 73.7%
- viability at 2.5 µM (A549 [2]): 51.5%
- viability at 2.5 µM (A549 [3]): 31%
- viability at 2.5 µM (MDA-MB-231 [4]): 11.9%
- Activity (MDA-MB-231 [7]): 13.55%
- Activity (MDA-MB-231 [9]): Dose-dependent effect
- IC50 (HK-2): 3320 nM
- Activity (MDA-MB-231 [11]): 12.79%
- Activity (MDA-MB-231 [15]): 40.18%
- Activity (A549 [16]): Dose-dependent effect
- viability at 0.5 µM (MDA-MB-231 [17]): 31%
- Activity (MDA-MB-231 [18]): 26.21%
- Activity (MDA-MB-231 [19]): 56.27%
- viability at 0.5 µM (A549 [22]): 79.1%
